Results taken from ChEMBL document CHEMBL1275283, “Synthesis and evaluation of novel stearoyl-CoA desaturase 1 inhibitors: 1'-{6-[5-(pyridin-3-ylmethyl)-1,3,4-oxadiazol-2-yl]pyridazin-3-yl}-3,4-dihydrospiro[chromene-2,4'-piperidine] analogs” (Eur J Med Chem, 2010).
Values after ≈ are worked out from the molar mass of the structure shown.

Columns and labels:
Stearoyl-CoA desaturase [1] = target: T1, Stearoyl-CoA desaturase (Homo sapiens, UniProt O00767); assay: Inhibition of SCD1 in HEK293A cell microsomes assessed as reduction in conversion of [14C]stearic acid to [14C]oleic acid after 30 mins; parameters: species or system HEK293-A, Microsome
T1 sequence (O00767 whole entry): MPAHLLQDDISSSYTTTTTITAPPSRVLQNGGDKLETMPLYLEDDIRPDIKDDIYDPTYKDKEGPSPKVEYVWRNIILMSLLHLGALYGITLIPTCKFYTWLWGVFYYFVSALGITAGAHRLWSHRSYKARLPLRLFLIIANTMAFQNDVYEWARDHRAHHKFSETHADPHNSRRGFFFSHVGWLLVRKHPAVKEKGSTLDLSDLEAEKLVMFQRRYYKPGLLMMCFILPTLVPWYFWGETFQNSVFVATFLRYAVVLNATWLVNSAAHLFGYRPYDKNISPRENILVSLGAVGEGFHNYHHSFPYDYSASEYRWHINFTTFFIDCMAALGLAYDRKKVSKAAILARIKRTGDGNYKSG

Acyl-CoA desaturase 1 = target: T2, Acyl-CoA desaturase 1 (Mus musculus, UniProt P13516); assay: Inhibition of SCD1 in mouse microsome assessed as reduction in conversion of [14C]stearic acid to [14C]oleic acid after 30 mins; format: microsomes
T2 sequence (P13516 whole entry): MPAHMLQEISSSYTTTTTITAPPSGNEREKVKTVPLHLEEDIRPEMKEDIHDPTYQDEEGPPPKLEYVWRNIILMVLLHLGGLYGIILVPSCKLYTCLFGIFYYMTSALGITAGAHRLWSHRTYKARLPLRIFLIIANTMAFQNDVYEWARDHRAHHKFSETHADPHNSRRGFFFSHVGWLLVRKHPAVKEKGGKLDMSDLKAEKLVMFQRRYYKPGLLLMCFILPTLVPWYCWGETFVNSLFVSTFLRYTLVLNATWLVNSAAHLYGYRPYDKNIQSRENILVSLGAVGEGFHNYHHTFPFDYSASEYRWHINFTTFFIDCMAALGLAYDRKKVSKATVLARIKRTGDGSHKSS

Stearoyl-CoA desaturase [2] = target: T1, Stearoyl-CoA desaturase; assay: Inhibition of human SCD1 expressed in HEK293A cells assessed as reduction in conversion of [14C]stearic acid to [14C]oleic acid after 30 mins; format: cell-based, HEK293-A
Summary of the method: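 293A cells stably expressing human SCD1 (G418-selected) grown to confluence in DMEM + 10% FBS. Cells preincubated with compound 30 min, then given 0.1 µCi [14C]stearate for 4 h. Lipids saponified in KOH, separated by AgNO3-TLC, and the [14C]oleate/[14C]stearate ratio used as activity. IC50 derived from this read-out.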

Mus musculus = assay: Inhibition of liver SCD1 activity in po dosed db/db mouse assessed as reduction in conversion of [14C]stearic acid to [14C]oleic acid; format: functional; settings: read-out: ID50 (the source's name)
Summary of the method: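 Seven-week-old male db/db mice dosed by oral gavage 2 h before i.p. [14C]stearate (100 µCi/kg in saline with 2% BSA). Livers harvested 1 h later and homogenized in cold PBS. Saponified homogenate analyzed by AgNO3-TLC for the [14C]oleate/[14C]stearate ratio. ID50 is the dose giving 50% inhibition.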

[3] = Aqueous solubility of the compound at neutral JP-2 solution of pH 6.8 by HPLC analysis; format: physicochemical
Summary of the method: (§1)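 Solubility measured in purchased aqueous acidic JP-1 (pH 1.2) or neutral JP-2 (pH 6.8) media. Samples analyzed by HPLC, with UV peak area compared to a calibration standard of 250 µM compound in CH3CN/water 1:1. Means of at least two experiments.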

[4] = AUC (0 to 8 hrs) in C57BL/6J mouse at 20 mg/kg, po; format: ADME, organism-based; parameters: time < 8 hr, dose 20 mg/kg, route oral; settings: plasma
Summary of the method: (§2)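 Oral gavage via intubation tube at 20 mg/kg in propylene glycol/Tween 4:1, n = 3 C57BL/6J mice. Plasma sampled up to 8 h after dosing. Values are arithmetic means of at least two experiments.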

[5] = Tmax in C57BL/6J mouse at 20 mg/kg, po; format: ADME, organism-based; parameters: dose 20 mg/kg, route oral; settings: in vivo; summary of the method: as §2
[6] = Aqueous solubility of the compound at acidic JP-1 solution of pH 1.2 by HPLC analysis; format: physicochemical; summary of the method: as §1
[7] = Cmax in C57BL/6J mouse at 20 mg/kg, po up to 8 hrs; format: ADME, organism-based; parameters: dose 20 mg/kg, route oral; settings: in vivo; summary of the method: as §2
[8] = Half life in C57BL/6J mouse at 20 mg/kg, po; format: ADME, organism-based; parameters: dose 20 mg/kg, route oral; settings: in vivo; summary of the method: as §2

Row | Structure (SMILES) | IC50 (Stearoyl-CoA desaturase [1]) | IC50 (Acyl-CoA desaturase 1) | IC50 (Stearoyl-CoA desaturase [2]) | ED50 (Mus musculus) | solubility [3] | AUC(0-t) at 8 h [4] | Tmax [5] | solubility [6] | Cmax [7] | half-life [8]
1 | c1ccc(Cc2nnc(-c3ccc(N4CCC5(CCc6ccccc6O5)CC4)nn3)o2)nc1 | 4 nM | 3 nM | 9 nM | 6 mg/kg | – | – | – | – | – | –
2 | Cc1cccc2c1CCC1(CCN(c3ccc(-c4nnc(Cc5cccnc5)o4)nn3)CC1)O2 | 0.2 nM | 0.2 nM | 0.7 nM | 1 mg/kg | < 0.5 µM | 2100 ng·h/mL | 48 min | 91 µM (≈ 41.4 µg/mL) | 1100 ng/mL | 36 min
3 | c1cncc(Cc2nnc(-c3ccc(N4CCC5(CCc6ccccc6O5)CC4)nn3)o2)c1 | 1 nM | 2 nM | 4 nM | 2 mg/kg | 4.2 µM (≈ 1.85 µg/mL) | 2400 ng·h/mL | 60 min | 92 µM (≈ 40.5 µg/mL) | 1300 ng/mL | 48 min
4 | c1ccc2c(c1)CCC1(CCN(c3ccc(-c4nnc(Cc5ccncc5)o4)nn3)CC1)O2 | 6 nM | 4 nM | 7 nM | 7 mg/kg | – | – | – | – | – | –
